# From PubChem BioAssay
# proCasp3 act: activators of human procaspase-3 D3A mutant, primary screen, biochemical, absorbance, PC-3 D3A mutant, single concentration; Caspase-3 (Homo sapiens), P42574; recombinant procaspase-3 D3A, Ac-DEVD-pNA absorbance 405 nm; activation, % at 8.5 µM; hit rate 0.11% among 330,000; AID 463141, 2010;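 active = activation above the mean of all tested compounds plus 3 SD, cut at about 21% in these data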;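 also: 0% = DMSO alone and 100% = DMSO wells spiked with extra 5 µM PC-3 D3A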
#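 material = Procaspase-3 D3A mutant | probe or stimulus = Ac-DEVD-pNA | compound = single dose, 8.5 µM nominal compound, 0.8% DMSO | timing = 1 h preincubation, 2 h reaction | measured by = 405 nm absorbance of p-nitroaniline, reads at 0 and 120 min | benchmarks = DMSO-only low control, 5 µM PC-3 D3A high control | repeats = singlicate, each compound tested once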
# CHT inh: inhibitors of human choline transporter CHT. CHT-expressing cells, membrane potential dye, choline response; hits give low values. B-score at 10 µM. hit rate 0.86% among 310,000;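 active = B-score over 3 SD under the library average, and starting fluorescence ratio not unusually high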;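 also: choline stimulus applied at its EC90 after an EC20 pre-addition; B-score computed on integrated fluorescence ratio after choline addition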
# Target sequence (Q9GZV3 whole entry, looked up): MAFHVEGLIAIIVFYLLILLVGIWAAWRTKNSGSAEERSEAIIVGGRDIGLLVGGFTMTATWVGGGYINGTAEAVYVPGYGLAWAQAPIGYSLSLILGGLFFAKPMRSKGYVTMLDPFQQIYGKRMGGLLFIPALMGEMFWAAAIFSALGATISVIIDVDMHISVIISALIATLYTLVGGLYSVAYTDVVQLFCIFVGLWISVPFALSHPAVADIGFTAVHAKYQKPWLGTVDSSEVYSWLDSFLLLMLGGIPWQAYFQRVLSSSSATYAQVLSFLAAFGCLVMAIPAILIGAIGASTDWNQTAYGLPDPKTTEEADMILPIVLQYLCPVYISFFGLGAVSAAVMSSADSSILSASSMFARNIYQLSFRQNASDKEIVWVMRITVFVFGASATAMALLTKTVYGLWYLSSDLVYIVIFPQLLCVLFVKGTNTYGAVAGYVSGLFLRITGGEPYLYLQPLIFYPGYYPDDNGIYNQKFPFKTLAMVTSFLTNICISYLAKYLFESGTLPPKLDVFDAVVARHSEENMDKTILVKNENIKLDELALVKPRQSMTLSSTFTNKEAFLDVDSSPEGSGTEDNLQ
# proCasp7 act: procaspase-7 activators, primary screen, counter-screen for procaspase-3 activator project, biochemical, absorbance, HTS, human; recombinant procaspase-7, Ac-DEVD-pNA absorbance 405 nm; D23A/D198A/D206A triple mutant, cannot self-cleave; scale: DMSO 0, 5 µM enzyme 100; activation, % at 8.5 µM; hit rate 0.093% among 330,000; AID 463210, 2010;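 active = percent activation above the screen-wide mean plus 3 SD, cut at about 25% in these data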
#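 Assay system: Uncleavable procaspase-7 mutant enzyme; Input: 2 µM procaspase-7 mutant as dispensed; Also added: DEVD-pNA substrate; Medium: Zinc-free HEPES pH 7.4 with 300 mM NaCl, 0.01% Triton X-100; Timing: 1 h compound preincubation, 2 h substrate cleavage, 25 °C; Measured by: Epi-absorbance of released pNA at 405 nm, two timepoints.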
# CHT allo act: CHT positive allosteric modulators, primary screen, cell-based, membrane potential dye, choline EC20; High affinity choline transporter 1 (Homo sapiens), Q9GZV3; CHT-expressing cells; hits give high values; LV-AA mutant CHT in HEK293 cells; B-score at 10 µM; hit rate 0.49% among 310,000; AID 488977, 2010;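 active = initial fluorescence not abnormally high and integrated response B-score, plate-corrected, over 3 SD above library mean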
# CHT block conf: CHT inhibitors, confirmation, cell-based, membrane potential dye, duplicate; shares compounds with CHT inh; CHT-expressing cells, choline membrane potential dye; LV-to-AA substituted CHT, HEK293 cells; CHT activity remaining % of control (hits give low values), % at 10 µM; hit rate 70% among 2,400;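 active = choline transporter activity left, mean of duplicates at 10 µM, below buffer-only control mean minus 3 SD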;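 also: depolarization triggered by choline at its EC90 following an EC20 pre-addition; 0% = hemicholinium-3 full block and 100% = buffer-only control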
# HEK293 MPD ctr: membrane potential effects in parental HEK293, counter-screen for CHT inhibitor project, cell-based, membrane potential dye; shares compounds with CHT inh; membrane potential ratio readout (active if shifted either direction beyond buffer ±3SD; no single direction) at 10 µM; choline response; active = decrease or increase beyond buffer ±3SD; hit rate 4% among 2,400;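 also: parental cells lack the transporter so any hit is non-specific; ratio is peak minus trough fluorescence over baseline after EC90 choline challenge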
# * marks the source's active call; other numbers are inactive results; i = inactive; nt = no result shown. The list is not random: actives were taken first. Their share in the collection is about 1.3%.
SMILES,proCasp3 act,CHT inh,proCasp7 act,CHT allo act,CHT block conf,HEK293 MPD ctr
N#Cc1ccsc1NC(=O)c1cccc([N+](=O)[O-])c1,1.2,i,3.3,i,nt,nt
CCCN1C(=O)c2ccccc2NC1c1cc(OC)c(OC)c(OC)c1 (stereo not given),1.1,i,14.4,i,nt,nt
O=C(c1cc(COc2ccc(F)cc2Cl)on1)N1CCC(c2ccncc2)CC1,3.4,-6.46*,2.0,i,55.9%*,i
CCOC(=O)N1CCN(C(=O)c2nn(C)c3c2CSc2ccccc2-3)CC1,5.6,i,10.2,i,nt,nt
Cc1ccc(SCC2=NN(c3nc(C)cc(C)n3)C(=O)C2)cc1,3.7,-6.46*,8.9,i,23.4%*,i
CC(CC1C(C#N)=C(N)SC(N)=C1C#N)c1ccccc1 (stereo not given),-25.3,-5.35*,-20.1,i,i,i
O=C(NCCCOc1cccc(CN2CCCCC2)c1)c1ccc(Cl)c(Cl)c1,7.0,-10.9*,4.5,i,22.0%*,2.45*
COC(=O)[C@@]1(C)[C@H]2C(=O)N(Cc3ccccc3)C(=O)[C@H]2[C@H]2CN=C(SCC(=O)c3ccccc3)N21,-19.4,nt,-32.8,nt,nt,nt
c1ccc(OCc2nc(-c3ccncc3)no2)cc1,0.0,i,6.5,i,nt,nt
O=C(NCCN1CCOCC1)c1cccc(S(=O)(=O)Nc2ccc(Br)cc2)c1,-2.0,nt,1.2,nt,nt,nt
CCOC(=O)C1=CC[C@@H](c2cc3cc(OC)ccc3n2C)N(S(=O)(=O)c2ccc(C)cc2)[C@H]1C(=O)OCC,-1.8,nt,8.4,nt,nt,nt
CCN(c1ccccc1)S(=O)(=O)c1ccc(C(=O)NCC(=O)Nc2ccc(F)c(F)c2F)cc1,5.9,nt,0.5,nt,nt,nt
Cc1nnc(SCCn2c(N3CCCCC3)nc3c2c(=O)n(C)c(=O)n3C)s1,7.9,i,1.3,i,nt,nt
CCOC(=O)c1ccc2c(c1)[nH]c(=S)n2CC,1.7,-5.08*,-1.4,i,56.0%*,i
COc1ccccc1C(=O)OCC(=O)Nc1ccccc1OC(F)F,3.4,-7.83*,-1.6,i,i,i
COc1ccc(Nc2ncnc3sccc23)cc1,3.5,i,-8.5,i,nt,nt
Cn1c(=O)[nH]c(=O)c2c1nc(Br)n2CCSc1ncccn1,1.5,i,4.4,i,nt,nt
CCOC(=O)c1c(NC(=O)CSc2ncn[nH]2)sc(C)c1C,3.4,-6.72*,-6.6,i,i,i
CC(C)(C)n1nnnc1C(c1ccc2ncccc2c1)N1CCC(O)CC1 (stereo not given),0.1,-5.26*,14.8,i,i,i
CCOC(=O)c1nn(-c2ccc(Cl)cc2)c2nnc(Cc3ccc(C)cc3)c(=O)n12,-2.2,-5.94*,1.4,i,i,i
O=C1OCCC1Sc1nnc(-c2ccccc2Cl)n1Cc1ccccc1 (stereo not given),7.9,-6.89*,-9.9,i,i,i
CCCCC(=O)NNC(=S)NC(=O)c1ccc(C)cc1,-8.2,-9.05*,-18.8,i,30.0%*,i
Cc1cccc(NC(=O)c2ccccn2)c1C,5.0,i,-1.1,i,nt,nt
O=C1NN(c2ccccc2)C(=O)/C1=C/c1coc2ccccc2c1=O,-6.8,-5.32*,-4.3,i,31.4%*,i
O=C(CSc1nnnn1-c1ccccc1)Nc1ccc(Cl)cn1,1.4,i,3.2,i,nt,nt
SMILES,proCasp3 act,CHT inh,proCasp7 act,CHT allo act,CHT block conf,HEK293 MPD ctr
Cc1ccc(Sc2ncccc2NC(=O)c2ccccc2Cl)cc1,-3.9,-4.98*,5.5,i,i,i
CC(=O)Nc1ccc(Nc2cc(C)c3ccccc3n2)cc1,3.9,-6.45*,2.1,i,45.6%*,i
C/C=C(\C)CN1CCC(Oc2cccc(C(=O)NCc3ccccn3)c2)CC1,1.2,-9.07*,15.2,i,21.1%*,i
CC[C@H]1C(c2ccc(F)cc2)=NN(c2ccccc2)[C@@H]1CO,-1.0,nt,2.2,nt,nt,nt
c1ccc(CCNc2c3c(nc4ncnn24)CCC3)cc1,-4.4,-7.1*,-5.0,i,44.0%*,i
CC(C)(C)C(=O)NNC(=O)c1cc2sccc2s1,4.8,-5.79*,9.4,i,i,i
Fc1ccccc1COc1ccc(Br)cc1CNCc1ccncc1,-1.9,-5.48*,2.4,i,70.1%*,i
CCCOc1ccc(C(C)=O)cc1CC(C(=O)OCC)C(=O)OCC,-0.9,-5.02*,6.1,i,i,i
Cc1nn(-c2nnc(NCc3ccccc3)nn2)c(C)c1Br,-8.6,-5.28*,-2.2,i,i,i
CC(=O)n1cc(Nc2ccc([N+](=O)[O-])cc2)c2ccccc21,1.2,i,0.6,i,nt,nt
Cc1occc1C(=O)NNS(=O)(=O)c1ccc(Cl)cc1,6.2,-5.45*,9.3,i,27.2%*,i
O=C(CCCc1ccccc1)Nc1nccs1,-14.2,i,1.2,i,nt,nt
Cc1sc2ncnc(N3CCC(C(=O)N(CC(C)C)c4nc5ccccc5s4)CC3)c2c1C,2.0,i,1.3,i,nt,nt
C=CCOc1ccc(CN(C)C(=O)c2ccc(CNS(=O)(=O)c3ccc(C)c(C)c3)cc2)cc1,4.0,nt,1.2,nt,nt,nt
CSc1ccccc1C(=O)NCCS(=O)(=O)N1CCN(c2ccc(F)cc2)CC1,1.8,-5.29*,2.8,i,38.4%*,i
CN1CCN(C(=O)CCN2C(=O)/C(=C/c3cccc(Br)c3)SC2=S)CC1,-7.7,-5.2*,-29.6,i,70.4%*,i
O=C(CC1CCCC1)N1CCN(S(=O)(=O)c2ccccc2)CC1,-0.7,nt,6.4,nt,nt,nt
COc1ccc(C2SCC(=O)N2CCc2ccc(OC)c(OC)c2)cc1 (stereo not given),-1.4,-6.01*,-1.9,i,42.5%*,i
